pEC50: −log10 of the molar value. Calls of active or inactive are those of the source. The rule behind the calls is not given here.
Experiments:
Human betaherpesvirus 5 [1] = assay: Antiviral activity againstpp28-luciferase expressing HCMV Towne infected in human HFF cells assessed as reduction in viral replication treated with compound following viral infection at MOI of 1 PFU/cells measured after 3 days in presence of GCV by luciferase reporter gene assay; type: functional, organism-based; details: Human betaherpesvirus 5, strain Towne, 72 h
In short: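 HFFs in 96-well plates were infected with pp28-luciferase Towne HCMV, in which luciferase is driven by the UL99 late promoter, at MOI 1. A dose-response of each drug alone gave its EC₅₀. Combinations started at twice each EC₅₀ in DMEM with 4% FBS, followed by two-fold serial dilutions, and were added after infection. Luciferase was read in cell lysates at 72 hpi. The Bliss ratio is observed over expected inhibition.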

Human betaherpesvirus 5 [2] = assay: Inhibition of viral protein expression in HCMV Towne infected in human HFF cells assessed as reduction in pp65 expression at 3 uM treated with compound following viral infection at MOI of 1 PFU/cell measured at 72 hrs post infection by Western blot analysis; type: functional, organism-based; details: strain Towne
In short: (§1)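 HFFs infected with HCMV Towne (MOI 1), then treated with compound. Lysates taken at 72 hpi, equal protein loaded on 8–10% Tris-glycine SDS-PAGE and transferred to PVDF. Primary antibodies overnight at 4 °C, HRP secondary, chemiluminescent detection; β-actin as loading control.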

Human betaherpesvirus 5 [3] = assay: Inhibition of viral protein expression in HCMV Towne infected in human HFF cells assessed as reduction in UL44 expression at 3 uM treated with compound following viral infection at MOI of 1 PFU/cell measured at 72 hrs post infection by Western blot analysis; type: functional, organism-based; details: strain Towne; in short: as §1
HFF = assay: Cytotoxicity against human HFF cells assessed as reduction in cell viability incubated for 72 hrs or 10 days by MTT assay; type: cell-based
In short: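 MTT assay on uninfected cells exposed to compound for 72 h or 8–10 days, matching the antiviral assay durations. MTT (5 mg/mL stock in PBS) added, then 2–3 h at 37 °C. Formazan absorbance read at 560 nm.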

Human betaherpesvirus 5 [4] = assay: Inhibition of viral protein expression in HCMV Towne infected in human HFF cells assessed as reduction in UL44 expression at 3 uM treated with compound for 24 hrs followed by viral infection at MOI of 0.01 PFU/cell measured at 72 hrs post infection by Western blot analysis; type: functional, organism-based; details: strain Towne
In short: (§2)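 HFFs pretreated with compound, then infected with HCMV Towne at MOI 1, 0.1 or 0.01. Viral proteins in cell lysates detected at 72 hpi by SDS-PAGE (8–10%), PVDF transfer and chemiluminescent immunoblot. Images from a representative experiment.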

Human betaherpesvirus 5 [5] = assay: Inhibition of viral protein expression in HCMV Towne infected in human HFF cells assessed as reduction in UL84 expression at 3 uM treated with compound following viral infection at MOI of 1 PFU/cell measured at 72 hrs post infection by Western blot analysis; type: functional, organism-based; details: strain Towne; in short: as §1
Human betaherpesvirus 5 [6] = assay: Antiviral activity against HCMV TB40 infected in human HFF cells assessed as reduction in plaque formation treated with compound following viral infection and incubated for 8 to 10 days by crystal violet staining based assay; type: functional, organism-based; details: Human betaherpesvirus 5, TB40, HFF
Human betaherpesvirus 5 [7] = assay: Inhibition of viral protein expression in HCMV Towne infected in human HFF cells assessed as reduction in IE2 expression at 3 uM treated with compound for 24 hrs followed by viral infection at MOI of 0.01 PFU/cell measured at 72 hrs post infection by Western blot analysis; type: functional, organism-based; details: strain Towne; in short: as §2

COc1ccc(Cl)cc1C(=O)Nc1ccc(NC(=O)c2ccco2)cc1
pEC50 (Human betaherpesvirus 5 [1]): 6.14
inhibition (Human betaherpesvirus 5 [2]): inactive
inhibition (Human betaherpesvirus 5 [3]): inactive
CC50 (HFF): > 500000 nM
inhibition (Human betaherpesvirus 5 [4]): Active
inhibition (Human betaherpesvirus 5 [5]): inactive
pEC50 (Human betaherpesvirus 5 [6]): 6.92
inhibition (Human betaherpesvirus 5 [7]): Active

Source: ChEMBL document CHEMBL4354867, “Validation and Characterization of Five Distinct Novel Inhibitors of Human Cytomegalovirus” (J Med Chem, 2020)
